Measurements as given in ChEMBL document CHEMBL1687913, “Structure-activity relationship, conformational and biological studies of temporin L analogues” (J Med Chem, 2011).
Values after ≈ are worked out from the molar mass of the structure shown. Where a SMILES comes first, the peptide text is derived from it.

Tests used:
Acinetobacter baumannii = assay: Antibacterial activity against Acinetobacter baumannii ATCC 19606 after 18 to 20 hrs by microbroth dilution method; type: functional
In short: (§1)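 CLSI microbroth dilution, adapted. Mid-log bacteria, 2 × 10^6 CFU/mL in Mueller-Hinton broth, mixed 1:1 with MH broth holding peptide in serial 2-fold dilutions in 20% ethanol (0.75-48 μM). Incubated 18-20 h at 37 °C; growth read as A600. MIC is the lowest concentration giving 100% growth inhibition.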

Acinetobacter junii = assay: Antibacterial activity against […] Acinetobacter junii RT-4 after 18 to 20 hrs by microbroth dilution method; type: functional; in short: as §1
Enterococcus faecalis = assay: Antibacterial activity against Enterococcus faecalis ATCC 29212 after 18 to 20 hrs by microbroth dilution method; type: functional; in short: as §1
Escherichia coli [1] = assay: Antibacterial activity against Escherichia coli ATCC 25922 after 18 to 20 hrs by microbroth dilution method; type: functional; in short: as §1
Escherichia coli [2] = assay: Antibacterial activity against Escherichia coli D21 after 18 to 20 hrs by microbroth dilution method; type: functional; in short: as §1
Pseudomonas syringae = assay: Antibacterial activity against Pseudomonas syringae pv tobaci after 18 to 20 hrs by microbroth dilution method; type: functional; in short: as §1
Pseudomonas aeruginosa [3] = assay: Antibacterial activity against Pseudomonas aeruginosa ATCC 15692 after 18 to 20 hrs by microbroth dilution method; type: functional; in short: as §1
Pseudomonas aeruginosa [4] = assay: Antibacterial activity against Pseudomonas aeruginosa ATCC 27853 after 18 to 20 hrs by microbroth dilution method; type: functional; in short: as §1
[5] = tested on: Yersinia pseudotuberculosis; assay: Antibacterial activity against Yersinia pseudotuberculosis YPIII after 18 to 20 hrs by microbroth dilution method; type: functional
In short: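 Broth microdilution adapted from CLSI. Mid-log bacteria at 2 × 10^6 CFU/mL in Mueller-Hinton broth were mixed 1:1 with MH broth containing peptide in serial 2-fold dilutions (peptide in 20% ethanol), 0.75-48 μM. Plates were incubated 18-20 h at 37 °C and growth was read as A600. MIC is the concentration giving 100% growth inhibition.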

Priestia megaterium = assay: Antibacterial activity against Bacillus megaterium Bm11 after 18 to 20 hrs by microbroth dilution method; type: functional; in short: as §1
Staphylococcus aureus [6] = assay: Antibacterial activity against Staphylococcus aureus ATCC 25923 after 18 to 20 hrs by microbroth dilution method; type: functional; in short: as §1
Staphylococcus aureus [7] = assay: Antibacterial activity against Staphylococcus aureus Cowan I after 18 to 20 hrs by microbroth dilution method; type: functional; in short: as §1
Staphylococcus capitis = assay: Antibacterial activity against Staphylococcus capitis after 18 to 20 hrs by microbroth dilution method; type: functional; in short: as §1
[8] = tested on: Staphylococcus epidermidis; assay: Antibacterial activity against Staphylococcus epidermidis ATCC 12228 after 18 to 20 hrs by microbroth dilution method; type: functional; in short: as §1
Streptococcus pyogenes = assay: Antibacterial activity against Streptococcus pyogenes ATCC 21547 after 18 to 20 hrs by microbroth dilution method; type: functional; in short: as §1
Candida albicans = assay: Antifungal activity against Candida albicans ATCC 10231 after 18 to 20 hrs by microbroth dilution method; type: functional
In short: (§2)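 Yeasts tested by adapted CLSI microbroth dilution in Winge medium. Peptide given in serial 2-fold dilutions (0.75-48 μM, made in 20% ethanol). Incubation 18-20 h at 30 °C, read at A600. MIC taken as the concentration giving complete (100%) growth inhibition.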

[9] = tested on: Schizosaccharomyces pombe; assay: Antifungal activity against Schizosaccharomyces pombe after 18 to 20 hrs by microbroth dilution method; type: functional; in short: as §2
Saccharomyces cerevisiae = assay: Antifungal activity against Saccharomyces cerevisiae after 18 to 20 hrs by microbroth dilution method; type: functional; in short: as §2
[10] = Toxicity in human erythrocytes assessed as hemolysis at 24 uM after 40 mins; type: cell-based, Erythrocyte; conditions: read-out: Activity
In short: (§3)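 Human red blood cells suspended in 0.9% (w/v) NaCl and incubated 40 min at 37 °C with gentle mixing with serial 2-fold peptide dilutions (peptide predissolved in 20% ethanol). Spun 5 min at 900g; supernatant read at 415 nm. Cells lysed in distilled water set the 100% lysis reference.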

[11] = Toxicity in human erythrocytes assessed as hemolysis at 12 uM after 40 mins; type: cell-based, Erythrocyte; conditions: read-out: Activity; in short: as §3
[12] = Toxicity in human erythrocytes assessed as hemolysis at 6 uM after 40 mins; type: cell-based, Erythrocyte; conditions: read-out: Activity; in short: as §3
[13] = Toxicity in human erythrocytes assessed as hemolysis at 3 uM after 40 mins; type: cell-based, Erythrocyte; conditions: read-out: Activity; in short: as §3
[14] = Toxicity in human erythrocytes assessed as hemolysis at 1.5 uM after 40 mins; type: cell-based, Erythrocyte; conditions: read-out: Activity; in short: as §3

| Compound | MIC (Acinetobacter baumannii) | MIC (Acinetobacter junii) | MIC (Enterococcus faecalis) | MIC (Escherichia coli [1]) | MIC (Escherichia coli [2]) | MIC (Pseudomonas syringae) | MIC (Pseudomonas aeruginosa [3]) | MIC [5] | MIC (Priestia megaterium) | MIC (Staphylococcus aureus [6]) | MIC (Staphylococcus aureus [7]) | MIC (Staphylococcus capitis) | MIC [8] | MIC (Streptococcus pyogenes) | MIC (Candida albicans) | MIC [9] | hemolysis at 40 min, 24 µM [10] | hemolysis at 40 min, 12 µM [11] | hemolysis at 40 min, 6 µM [12] | hemolysis at 40 min, 3 µM [13] | further results |
| --- | --- | --- | --- | --- | --- | --- | --- | --- | --- | --- | --- | --- | --- | --- | --- | --- | --- | --- | --- | --- | --- |
| CC[C@@H](C)[C@@H](NC(=O)[C@@H](CCCNC(=N)N)NC(=O)CNC(=O)[C@@H](CC(C)C)NC(=O)[C@@H](Cc1ccccc1)NC(=O)[C@@H](CCCCN)NC(=O)[C@@H](CO)NC(=O)[C@@H](Cc1ccccc1)NC(=O)[C@@H](Cc1c[nH]c2ccccc12)NC(=O)[C@@H](CCC(N)=O)NC(=O)[C@H](NC(=O)[C@H](N)Cc1ccccc1)C(C)C)C(=O)N[C@H](CC(C)C)C(N)=O [listing 1 of 2 here] | 6 µM (≈ 9.84 µg/mL) | 6 µM (≈ 9.84 µg/mL) | 3 µM (≈ 4.92 µg/mL) | 12 µM (≈ 19.7 µg/mL) | 12 µM (≈ 19.7 µg/mL) | 6 µM (≈ 9.84 µg/mL) | 48 µM (≈ 78.7 µg/mL) | 3 µM (≈ 4.92 µg/mL) | 1.5 µM (≈ 2.46 µg/mL) | 3 µM (≈ 4.92 µg/mL) | 3 µM (≈ 4.92 µg/mL) | 3 µM (≈ 4.92 µg/mL) | 3 µM (≈ 4.92 µg/mL) | 6 µM (≈ 9.84 µg/mL) | 6 µM (≈ 9.84 µg/mL) | 6 µM (≈ 9.84 µg/mL) | – | – | – | – | MIC (Pseudomonas aeruginosa [4]): > 48 µM; MIC (Saccharomyces cerevisiae): 6 µM (≈ 9.84 µg/mL) |
| CC(C)C[C@H](NC(=O)[C@H](Cc1c[nH]c2ccccc12)NC(=O)[C@H](CCCNC(=N)N)NC(=O)CNC(=O)[C@H](CC(C)C)NC(=O)[C@H](CC(C)C)NC(=O)[C@H](CCCCN)NC(=O)[C@H](CO)NC(=O)[C@H](CC(C)C)NC(=O)[C@H](Cc1c[nH]c2ccccc12)NC(=O)[C@H](CCC(N)=O)NC(=O)[C@H](CC(C)C)NC(=O)[C@@H](N)CC(C)C)C(N)=O (H-LLQWLSKLLGRWL-NH2) | 6 µM (≈ 9.75 µg/mL) | 6 µM (≈ 9.75 µg/mL) | 12 µM (≈ 19.5 µg/mL) | > 48 µM | > 48 µM | 12 µM (≈ 19.5 µg/mL) | > 48 µM | 6 µM (≈ 9.75 µg/mL) | 3 µM (≈ 4.88 µg/mL) | 6 µM (≈ 9.75 µg/mL) | 6 µM (≈ 9.75 µg/mL) | 6 µM (≈ 9.75 µg/mL) | 3 µM (≈ 4.88 µg/mL) | 6 µM (≈ 9.75 µg/mL) | 12 µM (≈ 19.5 µg/mL) | 6 µM (≈ 9.75 µg/mL) | 100% | 100% | 78% | 13% | MIC (Pseudomonas aeruginosa [4]): > 48 µM; MIC (Saccharomyces cerevisiae): 12 µM (≈ 19.5 µg/mL); hemolysis at 40 min, 1.5 µM [14]: 8% |
| CC[C@H](C)[C@H](NC(=O)[C@H](CCCNC(=N)N)NC(=O)CNC(=O)[C@H](CC(C)C)NC(=O)[C@H](Cc1ccccc1)NC(=O)[C@H](CCCCN)NC(=O)[C@H](CO)NC(=O)[C@H](Cc1ccccc1)NC(=O)[C@H](Cc1c[nH]c2ccccc12)NC(=O)[C@@H]1CCCN1C(=O)[C@H](CC(C)C)NC(=O)[C@@H](N)Cc1ccccc1)C(=O)N[C@@H](CC(C)C)C(N)=O (H-FLPWFSKFLGRIL-NH2) | 12 µM (≈ 19.5 µg/mL) | 12 µM (≈ 19.5 µg/mL) | 12 µM (≈ 19.5 µg/mL) | 12 µM (≈ 19.5 µg/mL) | 24 µM (≈ 39 µg/mL) | 12 µM (≈ 19.5 µg/mL) | > 48 µM | 6 µM (≈ 9.74 µg/mL) | 3 µM (≈ 4.87 µg/mL) | 3 µM (≈ 4.87 µg/mL) | 3 µM (≈ 4.87 µg/mL) | 3 µM (≈ 4.87 µg/mL) | 3 µM (≈ 4.87 µg/mL) | 6 µM (≈ 9.74 µg/mL) | 12 µM (≈ 19.5 µg/mL) | 6 µM (≈ 9.74 µg/mL) | 93% | 64% | 19% | 9% | MIC (Saccharomyces cerevisiae): 12 µM (≈ 19.5 µg/mL); hemolysis at 40 min, 1.5 µM [14]: 4% |
| CC[C@H](C)[C@H](NC(=O)[C@H](CCCNC(=N)N)NC(=O)[C@H](CC(C)C)NC(=O)[C@H](CC(C)C)NC(=O)[C@H](Cc1ccccc1)NC(=O)[C@H](CCCCN)NC(=O)[C@H](CO)NC(=O)[C@H](Cc1ccccc1)NC(=O)[C@H](Cc1c[nH]c2ccccc12)NC(=O)[C@H](CCC(N)=O)NC(=O)[C@@H](NC(=O)[C@@H](N)Cc1ccccc1)C(C)C)C(=O)N[C@@H](CC(C)C)C(N)=O (H-FVQWFSKFLLRIL-NH2) | 48 µM (≈ 81.4 µg/mL) | > 48 µM | 48 µM (≈ 81.4 µg/mL) | > 48 µM | 48 µM (≈ 81.4 µg/mL) | > 48 µM | > 48 µM | 6 µM (≈ 10.2 µg/mL) | 48 µM (≈ 81.4 µg/mL) | 48 µM (≈ 81.4 µg/mL) | 48 µM (≈ 81.4 µg/mL) | > 48 µM | 3 µM (≈ 5.09 µg/mL) | 6 µM (≈ 10.2 µg/mL) | > 48 µM | 6 µM (≈ 10.2 µg/mL) | 83% | 80% | 80% | 78% | MIC (Pseudomonas aeruginosa [4]): > 48 µM; hemolysis at 40 min, 1.5 µM [14]: 69% |
| CC[C@@H](C)[C@@H](NC(=O)[C@H](N)CC(C)C)C(=O)N[C@H](CCCNC(=N)N)C(=O)NCC(=O)N[C@H](CC(C)C)C(=O)N[C@H](Cc1ccccc1)C(=O)N[C@H](CCCCN)C(=O)N[C@H](CO)C(=O)N[C@H](Cc1ccccc1)C(=O)N[C@H](Cc1c[nH]c2ccccc12)C(=O)N[C@H](CCC(N)=O)C(=O)N[C@@H](C(=O)N[C@H](Cc1ccccc1)C(N)=O)C(C)C [listing 1 of 2 here] | – | – | – | – | – | – | – | – | – | – | – | – | – | – | – | – | 81% | 49% | 15% | 6% | hemolysis at 40 min, 1.5 µM [14]: 1% |
| CC[C@@H](C)[C@@H](NC(=O)[C@@H](CCCNC(=N)N)NC(=O)CNC(=O)[C@@H](CC(C)C)NC(=O)[C@@H](Cc1ccccc1)NC(=O)[C@@H](CCCCN)NC(=O)[C@@H](CO)NC(=O)[C@@H](Cc1ccccc1)NC(=O)[C@@H](Cc1c[nH]c2ccccc12)NC(=O)[C@@H](CCC(N)=O)NC(=O)[C@H](NC(=O)[C@H](N)Cc1ccccc1)C(C)C)C(=O)N[C@H](CC(C)C)C(N)=O [listing 2 of 2 here] | – | – | – | – | – | – | – | – | – | – | – | – | – | – | – | – | 90% | 88% | 46% | 13% | hemolysis at 40 min, 1.5 µM [14]: 5% |
| CC[C@@H](C)[C@@H](NC(=O)[C@H](N)CC(C)C)C(=O)N[C@H](CCCNC(=N)N)C(=O)NCC(=O)N[C@H](CC(C)C)C(=O)N[C@H](Cc1ccccc1)C(=O)N[C@H](CCCCN)C(=O)N[C@H](CO)C(=O)N[C@H](Cc1ccccc1)C(=O)N[C@H](Cc1c[nH]c2ccccc12)C(=O)N[C@H](CCC(N)=O)C(=O)N[C@@H](C(=O)N[C@H](Cc1ccccc1)C(N)=O)C(C)C [listing 2 of 2 here] | 6 µM (≈ 9.84 µg/mL) | 6 µM (≈ 9.84 µg/mL) | 12 µM (≈ 19.7 µg/mL) | 12 µM (≈ 19.7 µg/mL) | 12 µM (≈ 19.7 µg/mL) | 6 µM (≈ 9.84 µg/mL) | > 48 µM | 24 µM (≈ 39.4 µg/mL) | 1.5 µM (≈ 2.46 µg/mL) | 12 µM (≈ 19.7 µg/mL) | 3 µM (≈ 4.92 µg/mL) | 6 µM (≈ 9.84 µg/mL) | 6 µM (≈ 9.84 µg/mL) | 6 µM (≈ 9.84 µg/mL) | 12 µM (≈ 19.7 µg/mL) | 1.5 µM (≈ 2.46 µg/mL) | – | – | – | – | MIC (Pseudomonas aeruginosa [4]): > 48 µM; MIC (Saccharomyces cerevisiae): > 48 µM |
